We go through 15 compounds from ChEMBL document CHEMBL2010793, “Synthesis of novel 7-oxo and 7-hydroxy trifluoroallocolchicinoids with cytotoxic effect” (Bioorg Med Chem, 2012).

Experiment [1] concerns KB. Nature of the experiment: Cytotoxicity against human KB cells assessed as inhibition of cell proliferation after 72 hrs by MTS assay. The experiment is classed as functional, cell-based. The procedure, abridged:
(§1)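 KB cells seeded at 650 cells/well in 200 µl medium, dosed 24 h later with compounds from DMSO (1% DMSO final; controls DMSO only). After 72 h, MTS added for 3 h at 37 °C, A490 read; inhibition from treated/control OD ratio. Single-concentration tests in triplicate with docetaxel 2.5 10^-10 M reference; IC50 runs in separate duplicate.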

For another experiment, the species on record is Ovis aries. Nature of the experiment: Inhibition of sheep brain tubulin polymerization at 6.7 x 10^-5 M after 15 mins by turbidimetry analysis. In short, it runs like this:
(§2)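 Microtubule protein from sheep brain, purified by two assembly/disassembly cycles (37 °C/0 °C) in 100 mM MES pH 6.6, 1 mM EGTA, 0.5 mM MgCl2. Compound with microtubule solution held 10 min at 37 °C then 5 min at 0 °C; polymerization followed by turbidity at 350 nm. Screened at 6.7 10^-5 M in triplicate, deoxypodophyllotoxin reference.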

In experiment [2] the test system is KB. Nature of the experiment: Cytotoxicity against human KB cells assessed as inhibition of cell proliferation at 10^-5 M after 72 hrs by MTS assay. The experiment is classed as functional. The note with it: read-out: GI. The procedure, abridged:
as §1

Experiment [3] has as its system KB. Description: Cytotoxicity against human KB cells assessed as inhibition of cell proliferation at 10^-6 M after 72 hrs by MTS assay. The experiment is classed as functional. The settings on record: read-out: GI. In short, it runs like this: as §1
Experiment [4] is described as follows: Inhibition of sheep brain tubulin polymerization after 15 mins by turbidimetry analysis. Set-up: species or system Ovis aries. The procedure, abridged: as §2
In experiment [5] the test system is KB. Description: Cytotoxicity against human KB cells. Type of experiment: functional, cell-based. In short, it runs like this:
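KB cells seeded at 650 cells/well and dosed 24 h later with compounds in DMSO (1% final). Screened at 10^-5 and 10^-6 M in triplicate, with docetaxel 2.5 10^-10 M as reference. After 72 h, MTS was added for 3 h at 37 °C and A490 was read. Inhibition was derived from treated/control OD. IC50 was run in separate duplicate when inhibition exceeded 80% at 10^-5 M.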

Experiment [6] is described as follows: Inhibition of tubulin polymerization. In short, it runs like this:
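Sheep brain microtubule protein was purified by two assembly/disassembly cycles (37 °C/0 °C) in 100 mM MES pH 6.6, 1 mM EGTA, 0.5 mM MgCl2. Samples were incubated 10 min at 37 °C, then 5 min at 0 °C, and polymerization was read by turbidimetry at 350 nm. Compounds were tested at 6.7 10^-5 M in triplicate, with deoxypodophyllotoxin as reference.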

In the case of `COc1ccc2c(c1)C(NC(=O)C(F)(F)F)CC(=O)c1cc(OC)c(OC)c(OC)c1-2` (racemic), the IC50 with KB [1] is 0.045 µM; in experiment [4], 12 µM. Besides, the inhibition in the experiment filed under Ovis aries came to 89%. The inhibition of growth at 10 µM with KB [2] came to 96%. Further, the inhibition of growth at 1 µM in the experiment on KB [3] came to 98%.

For `COc1ccc2c(c1)C(NC(=O)C(F)(F)F)CC(O)c1cc(OC)c(OC)cc1-2` (mixture of isomers), the inhibition in the experiment listed under Ovis aries was determined as 2%. Moreover, the inhibition of growth at 10 µM in the experiment with KB [2] amounted to 9%. Besides, in the experiment with KB [3], the inhibition of growth at 1 µM is 0%.

Compound `COc1cc2c(c(OC)c1OC)-c1ccc(O)cc1C(NC(=O)C(F)(F)F)CC2O` (mixture of isomers) displayed an inhibition in the experiment filed under Ovis aries of 29%. Besides, the inhibition of growth at 10 µM in the experiment with KB [2] came out at 60%. Moreover, the inhibition of growth at 1 µM in the experiment with KB [3] was found to be 0%.

In the case of `COc1ccc(-c2ccc(OC)c3c2C(NC(=O)C(F)(F)F)CC3=O)c(OC)c1OC` (stereo unspecified), the IC50 in the experiment on KB [1] worked out at 1.25 µM. In the experiment listed under Ovis aries, the inhibition turned out to be 33%. Moreover, the inhibition of growth at 10 µM in the experiment on KB [2] is 97%. Further, the inhibition of growth at 1 µM with KB [3] was determined as 0%.

As for `COc1cc2c(cc1OC)-c1ccccc1C(NC(=O)C(F)(F)F)CC2=O` (stereo unspecified), in the experiment listed under Ovis aries, the inhibition is 12%. The inhibition of growth at 10 µM in the experiment on KB [2] was found to be 92%. For the same compound, the inhibition of growth at 1 µM with KB [3] was determined as 0%.

As for `COc1cc([C@@H]2c3cc4c(cc3C[C@H]3COC(=O)[C@@H]32)OCO4)cc(OC)c1OC` [DESOXYPODOPHYLLOTOXIN], the IC50 in the experiment with KB [1] turned out to be 0.003 µM; in experiment [4] it was 3.2 µM. The compound further yielded an inhibition in the experiment filed under Ovis aries of 100%. The inhibition of growth at 10 µM in the experiment on KB [2] worked out at 100%. Further, the inhibition of growth at 1 µM in the experiment with KB [3] came out at 100%.

`COc1cc2c(c(OC)c1OC)-c1ccccc1C(NC(=O)C(F)(F)F)CC2O` (mixture of isomers) showed an inhibition in the experiment filed under Ovis aries of 89%. Further, the inhibition of growth at 10 µM in the experiment with KB [2] turned out to be 8%. Also, in the experiment with KB [3], the inhibition of growth at 1 µM came out at 0%. The compound further had an IC50 in experiment [4] of 13 µM.

In the experiment filed under Ovis aries, `COc1cc2c(cc1OC)C(O)CC(NC(=O)C(F)(F)F)c1cc(O)ccc1-2` (mixture of isomers) came in with an inhibition of 13%. In the experiment with KB [2], the inhibition of growth at 10 µM was determined as 2%. Besides, the inhibition of growth at 1 µM with KB [3] was 0%.

Regarding `COc1cc2c(c(OC)c1OC)-c1ccc(O)cc1C(NC(=O)C(F)(F)F)CC2=O` (stereo unspecified), the results for the IC50 (in the experiment with KB [1]; in experiment [4]) were 0.33 µM and 37 µM, respectively. For the same compound, the inhibition in the experiment listed under Ovis aries is 62%. Moreover, the inhibition of growth at 10 µM with KB [2] stood at 96%. Further, the inhibition of growth at 1 µM with KB [3] came to 37%.

Take `COc1ccc2c(c1)C(NC(=O)C(F)(F)F)CC(=O)c1cc(OC)c(OC)cc1-2` (stereo unspecified): in the experiment listed under Ovis aries, the inhibition was 63%. Also, in the experiment on KB [2], the inhibition of growth at 10 µM stood at 38%. In the experiment with KB [3], the inhibition of growth at 1 µM is 0%. Also, half-maximal inhibition in experiment [4] (IC50) was put at 60 µM.

Regarding `COc1ccc2c(c1)[C@@H](NC(C)=O)CCc1cc(OC)c(OC)c(OC)c1-2`, the IC50 with KB [5] came out at 0.019 µM; in experiment [6], 0.7 µM.

Compound `COc1cc2c(cc1OC)[C@H](O)C[C@@H](NC(=O)C(F)(F)F)c1ccccc1-2` (racemic) displayed an inhibition in the experiment listed under Ovis aries of 23%. Also, the inhibition of growth at 10 µM in the experiment on KB [2] is 9%. Also, in the experiment with KB [3], the inhibition of growth at 1 µM stood at 0%.

Regarding `COc1ccc2c(c1)C(NC(=O)C(F)(F)F)CC(O)c1cc(OC)c(OC)c(OC)c1-2` (stereo unspecified), in the experiment on KB [1], the IC50 is 1.59 µM. This compound yielded an inhibition in the experiment filed under Ovis aries of 18%. In the experiment with KB [2], the inhibition of growth at 10 µM was determined as 94%. The inhibition of growth at 1 µM in the experiment with KB [3] was determined as 0%.

With `COc1cc2c(cc1OC)-c1ccc(O)cc1C(NC(=O)C(F)(F)F)CC2=O` (stereo unspecified), in the experiment listed under Ovis aries, the inhibition came out at 24%. In addition, in the experiment on KB [2], the inhibition of growth at 10 µM was found to be 40%. The inhibition of growth at 1 µM in the experiment on KB [3] came to 0%.

On to `COc1cc2c(c(OC)c1OC)-c1ccccc1C(NC(=O)C(F)(F)F)CC2=O` (stereo unspecified), for which the figures for the IC50 (in the experiment with KB [1]; in experiment [4]) were 2.95 µM and 80 µM, respectively. In the experiment filed under Ovis aries, this compound displayed an inhibition of 48%. The inhibition of growth at 10 µM in the experiment with KB [2] was found to be 91%. In addition, the inhibition of growth at 1 µM with KB [3] was found to be 18%.

By IC50 is commonly meant the concentration at which inhibition is half-maximal. By inhibition is commonly meant the change of the read-out against control, counted positive when it falls. The low end stands for a response near the control, the high end for a response far below the control.
